How the values were obtained:
Canis familiaris [1] = test: Evaluated for the antiarrhythmic activity in conscious dogs after myocardial infarction by observing for conversion to sinus rhythm.; type: functional, Canis lupus familiaris, Heart
In short: (§1)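 After 30-45 min of adjustment with lead II ECG recording (about 80-85% ectopic complexes), drug was given iv through a foreleg vein in 0.5 mL increments at 2-min intervals. Dosing stopped at sinus rhythm or 3.0 mg/kg total.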

Canis familiaris [2] = test: Evaluated for the antiarrhythmic activity in conscious dogs after myocardial infarction by observing 50% reduction in ectopic rate..; type: functional, Canis lupus familiaris, Heart; in short: as §1
Canis familiaris [3] = species: Canis familiaris; test: Myocardial contractility was measured in dogs prior to the treatment with compound; type: functional, Canis lupus familiaris, Myocardium
In short: (§2)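 Anesthetized dogs with no cardiac insult were allowed about 30 min to stabilize after surgery, then given 25 µg/kg iv, followed by 50 µg/kg 30 min later. Arterial pressure, lead II ECG from limb needle electrodes, ECG-derived heart rate and left ventricular dp/dt at 50 mmHg developed pressure were recorded at 100 mm/s. Values before and 5 min after dosing were compared by Student's t test, p < 0.05.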

Canis familiaris [4] = test: Heart beat rate was measured in dogs after 5 min of administration of 25 ug/Kg dose of the compound; type: functional, Canis lupus familiaris; in short: as §2
Canis familiaris [5] = test: Heart beat rate was measured in dogs after subsequent administration of 50 micorg/Kg 30 min after administration of 25 ug/Kg dose of the compound; type: functional, Canis lupus familiaris; in short: as §2
Canis familiaris [6] = test: Myocardial contractility was measured in dogs after 5 min of administration of 25 ug/Kg dose of the compound; type: functional, Canis lupus familiaris, Myocardium; in short: as §2
Canis familiaris [7] = species: Canis familiaris; test: Heart beat rate was measured in dogs prior to the treatment with compound; type: functional, Canis lupus familiaris; in short: as §2
Canis familiaris [8] = test: Compound was tested for its activity against altering of mean arterial blood pressure when administered with a dose of 25 ug/Kg; Could not significantly alter; type: functional, organism-based; conditions: Canis lupus familiaris; Artery; in short: as §2

Structure (SMILES): CCN(CC)CC(=O)Nc1c(C)cccc1C.Cl
- Dose (Canis familiaris [1]): 9.97 µM/kg
- Dose (Canis familiaris [2]): 5.54 µM/kg

Structure (SMILES): CN(C)CCC=C1c2ccccc2CCc2ccccc21 [AMITRIPTYLINE]
- Dose (Canis familiaris [1]): 4.69 µM/kg
- Dose (Canis familiaris [2]): 3.97 µM/kg

Structure (SMILES): CN1CCC(=C2c3ccccc3C=Cc3ccccc32)CC1 [CYPROHEPTADINE]
- Dose (Canis familiaris [1]): 1.04 µM/kg
- Dose (Canis familiaris [2]): 0.69 µM/kg

Structure (SMILES): C[N+]1(C)CCC(=C2c3ccccc3C=Cc3ccccc32)CC1.[I-]
- Activity (Canis familiaris [3]): 2333 mmHg s-1
- Dose (Canis familiaris [1]): 0.042 µM/kg
- Heart beat (Canis familiaris [4]): 174 beats min-1
- Dose (Canis familiaris [2]): 0.03 µM/kg
- Heart beat (Canis familiaris [5]): 196 beats min-1
- Activity (Canis familiaris [6]): 3250 mmHg s-1
- Heart beat (Canis familiaris [7]): 148 beats min-1
- Activity (Canis familiaris [8]): Could not significantly alter

Structure (SMILES): CN(C)CCC=C1c2ccccc2C=Cc2ccccc21 [CYCLOBENZAPRINE]
- Dose (Canis familiaris [1]): 6.17 µM/kg
- Dose (Canis familiaris [2]): 3.99 µM/kg
